Assay results from ChEMBL document CHEMBL3227981, “Studies on biologically active nucleosides and nucleotides. 5. Synthesis and antitumor activity of some 2,2'-anhydro-1-(3',5'-di-O-acyl-beta-D-arabinofuranosyl)cytosine salts and 2,2'-anhydro-1-(3'-O-acyl-beta-D-arabinofuranoxyl)cytosine 5'-phosphates” (J Med Chem, 1979).

Experiments:
[1] = Toxicity in ip dosed ICR mouse up to 3 weeks; type: organism-based; conditions: in vivo
How it was run: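 Maximum tolerated dose was set from a single ip injection into three female ICR mice weighing 20–21 g, followed by 3 weeks of observation.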

[2] = system: L1210; assay: Antitumor activity against mouse L1210 cells allografted in BDF1 mouse assessed as increase of host life span at 25 mg/kg, ip qd for 5 days; type: functional; conditions: route intraperitoneal
How it was run: (§1)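 BDF1 mice were given 1×10^5 L1210 cells ip. Compound was dissolved or suspended in 0.9% NaCl with 0.1% HCO-60 and given ip daily for 5 days, starting 24 h after inoculation. Groups had 6–10 mice. ILS = (T/C − 1) × 100, from mean survival time of treated versus control mice, observed over 60 days.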

[3] = system: L1210; assay: Antitumor activity against mouse L1210 cells allografted in BDF1 mouse assessed as increase of host life span at 6.25 mg/kg, ip qd for 5 days; type: functional; conditions: route intraperitoneal; how it was run: as §1
[4] = system: L1210; assay: Antitumor activity against mouse L1210 cells allografted in BDF1 mouse assessed as increase of host life span at 100 mg/kg, ip qd for 5 days; type: functional; conditions: route intraperitoneal; how it was run: as §1
[5] = system: L1210; assay: Antitumor activity against mouse L1210 cells allografted in BDF1 mouse assessed as increase of host life span at 200 mg/kg, po qd for 5 days; type: functional
How it was run: (§2)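 L1210 cells (1×10^5) were implanted ip in BDF1 mice. Oral dosing began 24 h later and ran once daily for 5 days, with compound in 0.9% saline containing 0.1% HCO-60 as solution or suspension. Six to ten mice per group. Percent ILS was (T/C − 1) × 100 on mean survival time, with a 30-day observation period.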

[6] = system: L1210; assay: Antitumor activity against mouse L1210 cells allografted in BDF1 mouse assessed as increase of host life span at 100 mg/kg, po qd for 5 days; type: functional; how it was run: as §2

Row | Structure (SMILES) | MTD at 504 h [1] [mg/kg] | Activity [2] [%] | Activity [3] [%] | Activity [4] [%] | Activity [5] [%] | Activity [6] [%]
1 | Cl.N=c1ccn2c(n1)O[C@@H]1[C@H](OC(=O)CCCCCCCCCCBr)[C@@H](COC(=O)CCCCCCCCCCBr)O[C@H]12 | 300 | 61.5 | 12.8 | 145.9 |  | 
2 | CC(C)(C)C(=O)O[C@H]1[C@H]2Oc3nc(=N)ccn3[C@@H]2O[C@@H]1COC(=O)CCCCCCC(=O)OC[C@H]1O[C@@H]2[C@H](Oc3nc(=N)ccn32)[C@@H]1OC(=O)C(C)(C)C.Cl | < 300 | 25 |  |  | 41 | 
3 | CCCCCCCCOc1ccc(C(=O)OC[C@H]2O[C@@H]3[C@H](Oc4nc(=N)ccn43)[C@@H]2OC(=O)c2ccc(OCCCCCCCC)cc2)cc1.Cl | 300 |  |  | 12.8 |  | 
4 | Cc1ccc(S(=O)(=O)NCCC(=O)OC[C@H]2O[C@@H]3[C@H](Oc4nc(=[NH2+])ccn43)[C@@H]2OC(=O)CCNS(=O)(=O)c2ccc(C)cc2)cc1.F[B-](F)(F)F |  | 15 |  | 47.5 |  | 
5 | F[B-](F)(F)F.[NH2+]=c1ccn2c(n1)O[C@@H]1[C@H](OC(=O)CCCl)[C@@H](COC(=O)CCCl)O[C@H]12 |  |  |  |  | 38.5 | 9
6 | CCOCCC(=O)OC[C@H]1O[C@@H]2[C@H](Oc3nc(=N)ccn32)[C@@H]1OC(=O)CCOCC.Cl |  | 15.4 |  | 57.5 |  | 
7 | Cl.N=c1ccn2c(n1)O[C@@H]1[C@H](OC(=O)CCNC(=O)c3ccccc3)[C@@H](COC(=O)CCNC(=O)c3ccccc3)O[C@H]12 |  | 2.6 |  | 32.1 |  | 
8 | CCOC(=O)CCCCCCCCCCCCCCC(=O)OC[C@H]1O[C@@H]2[C@H](Oc3nc(=N)ccn32)[C@@H]1OC(=O)CCCCCCCCCCCCCCC(=O)OCC.Cl |  | 10.7 |  | 37.3 |  | 6.7
9 | Cl.N=c1ccn2c(n1)O[C@@H]1[C@H](O)[C@@H](CO)O[C@H]12 | 3000 | 42.3 |  | 76.9 | 69.2 | 32.5
10 | Cl.N=c1ccn2c(n1)O[C@@H]1[C@H](OC(=O)/C=C/c3ccco3)[C@@H](COC(=O)/C=C/c3ccco3)O[C@H]12 | 300 | 20 |  | 54.7 | 26.7 | 20
11 | Cl.N=c1ccn2c(n1)O[C@@H]1[C@H](OC(=O)c3ccc(Cl)cc3)[C@@H](COC(=O)c3ccc(Cl)cc3)O[C@H]12 | 750 | 31.3 |  | 105.1 | 21.8 | 
12 | F[B-](F)(F)F.[NH2+]=c1ccn2c(n1)O[C@@H]1[C@H](OC(=O)CCCCCCCCCCN3C(=O)c4ccccc4C3=O)[C@@H](COC(=O)CCCCCCCCCCN3C(=O)c4ccccc4C3=O)O[C@H]12 | 500 | 76.9 | 23.1 | >510.3 |  | 
13 | CCOC(=O)CCC(=O)OC[C@H]1O[C@@H]2[C@H](Oc3nc(=N)ccn32)[C@@H]1OC(=O)CCC(=O)OCC.Cl | > 1000 | 12.4 |  | 35.4 |  | 21.6
14 | CCCCCCCOCCC(=O)OC[C@H]1O[C@@H]2[C@H](Oc3nc(=N)ccn32)[C@@H]1OC(=O)CCOCCCCCCC.Cl | 100 | 28.2 |  |  |  | 
15 | Cl.N=c1ccn2c(n1)O[C@@H]1[C@H](OC(=O)c3cccc(Cl)c3)[C@@H](COC(=O)c3cccc(Cl)c3)O[C@H]12 | < 300 | 28.2 |  |  | 38.5 | 
16 | CCCCCCCC(=O)O[C@H]1[C@H]2Oc3nc(=N)ccn3[C@@H]2O[C@@H]1COP(=O)(O)O | 500 | 50.7 | 6.3 | 76 | 50.7 | 
17 | CC(=O)O[C@H]1[C@H]2Oc3nc(=N)ccn3[C@@H]2O[C@@H]1COP(=O)(O)O | > 1500 | 30.7 |  | 57.3 | 46.9 | 13.3
18 | CCCCCCCCCCCCCCCC(=O)O[C@H]1[C@H]2Oc3nc(=N)ccn3[C@@H]2O[C@@H]1COP(=O)(O)O | 500 | 116.4 | 27.4 | >441.1 | 43 | 
19 | CCOc1ccc(C(=O)OC[C@H]2O[C@@H]3[C@H](Oc4nc(=N)ccn43)[C@@H]2OC(=O)c2ccc(OCC)cc2)cc1.Cl | 500 | 33.3 |  | 67.5 |  | 
20 | CCCCCCCCCCCCOCCC(=O)OC[C@H]1O[C@@H]2[C@H](Oc3nc(=N)ccn32)[C@@H]1OC(=O)CCOCCCCCCCCCCCC.Cl | 500 | 118 | 30.8 | >595 |  | 
21 | F[B-](F)(F)F.[NH2+]=c1ccn2c(n1)O[C@@H]1[C@H](OC(=O)CCCCCCCCCCNC(=O)c3ccccc3)[C@@H](COC(=O)CCCCCCCCCCNC(=O)c3ccccc3)O[C@H]12 | 500 | 100 | 38.5 | >292.3 |  | 
22 | Cl.N=c1ccn2c(n1)O[C@@H]1[C@H](OC(=O)c3ccccc3Cl)[C@@H](COC(=O)c3ccccc3Cl)O[C@H]12 | < 300 | 25.6 |  |  | 28.2 | 
23 | Cc1ccc(S(=O)(=O)NCCCCCCCCCCC(=O)OC[C@H]2O[C@@H]3[C@H](Oc4nc(=[NH2+])ccn43)[C@@H]2OC(=O)CCCCCCCCCCNS(=O)(=O)c2ccc(C)cc2)cc1.F[B-](F)(F)F | 500 | 90 | 12.5 | 140 |  | 
24 | F[B-](F)(F)F.[NH2+]=c1ccn2c(n1)O[C@@H]1[C@H](OC(=O)CCCCCN3C(=O)c4ccccc4C3=O)[C@@H](COC(=O)CCCCCN3C(=O)c4ccccc4C3=O)O[C@H]12 | 300 | 23.1 |  | 60.3 |  | 
25 | Cl.N=c1ccn2c(n1)O[C@@H]1[C@H](OC(=O)c3ccc(F)cc3)[C@@H](COC(=O)c3ccc(F)cc3)O[C@H]12 | 500 | 10 |  | 47.4 | 38.5 | 
26 | CCCC(=O)NCCCCCCCCCCC(=O)OC[C@H]1O[C@@H]2[C@H](Oc3nc(=N)ccn32)[C@@H]1OC(=O)CCCCCCCCCCNC(=O)CCC.Cl | 500 | 51.3 | 20.5 | 92.3 |  | 
27 | C=CCCCCCCCCC(=O)OC[C@H]1O[C@@H]2[C@H](Oc3nc(=N)ccn32)[C@@H]1OC(=O)CCCCCCCCC=C.Cl | 300 | 51.3 | 17.9 | 97.5 |  | 
28 | F[B-](F)(F)F.[NH2+]=c1ccn2c(n1)O[C@@H]1[C@H](OC(=O)c3cccc4ccccc34)[C@@H](COC(=O)c3cccc4ccccc34)O[C@H]12 | 500 | 35.5 |  | 82.1 |  | 
29 | F[B-](F)(F)F.[NH2+]=c1ccn2c(n1)O[C@@H]1[C@H](OC(=O)CCN3C(=O)c4ccccc4C3=O)[C@@H](COC(=O)CCN3C(=O)c4ccccc4C3=O)O[C@H]12 |  | 2.6 |  | 39.7 |  | 
